From ChEMBL document CHEMBL1121702, “A structure-activity relationship study of spirolactones. Contribution of the cyclopropane ring to antimineralocorticoid activity” (J Med Chem, 1981) come the findings set out here.

The target in assay [1] is T1, Mineralocorticoid receptor (Rattus norvegicus) (UniProt P22199).
T1 sequence (whole entry): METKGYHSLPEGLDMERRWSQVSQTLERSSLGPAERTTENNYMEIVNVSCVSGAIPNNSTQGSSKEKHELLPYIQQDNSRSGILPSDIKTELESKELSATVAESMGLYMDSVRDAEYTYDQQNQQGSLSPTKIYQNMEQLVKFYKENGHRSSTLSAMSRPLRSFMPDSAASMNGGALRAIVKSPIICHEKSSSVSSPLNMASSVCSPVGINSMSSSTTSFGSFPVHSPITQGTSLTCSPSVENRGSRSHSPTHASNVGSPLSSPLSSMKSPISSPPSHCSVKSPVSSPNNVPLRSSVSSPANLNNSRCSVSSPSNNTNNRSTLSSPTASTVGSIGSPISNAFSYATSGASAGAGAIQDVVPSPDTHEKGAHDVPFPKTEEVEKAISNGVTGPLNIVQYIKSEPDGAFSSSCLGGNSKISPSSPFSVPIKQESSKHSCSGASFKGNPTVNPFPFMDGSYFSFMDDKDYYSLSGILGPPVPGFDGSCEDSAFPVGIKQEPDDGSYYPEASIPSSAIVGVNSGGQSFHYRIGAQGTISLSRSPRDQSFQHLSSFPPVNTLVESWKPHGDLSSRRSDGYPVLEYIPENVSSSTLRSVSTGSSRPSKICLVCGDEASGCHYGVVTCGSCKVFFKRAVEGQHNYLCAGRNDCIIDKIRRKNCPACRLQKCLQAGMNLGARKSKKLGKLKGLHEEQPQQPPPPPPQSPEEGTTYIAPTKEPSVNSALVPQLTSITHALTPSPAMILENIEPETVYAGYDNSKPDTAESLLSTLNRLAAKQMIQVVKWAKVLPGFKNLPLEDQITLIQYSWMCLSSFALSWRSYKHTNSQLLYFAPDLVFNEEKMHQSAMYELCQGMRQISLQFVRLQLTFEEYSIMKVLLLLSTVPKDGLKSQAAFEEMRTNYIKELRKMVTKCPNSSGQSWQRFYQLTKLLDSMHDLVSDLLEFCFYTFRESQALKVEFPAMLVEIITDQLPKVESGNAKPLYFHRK
Put plainly: Displacement of [3H]aldosterone from mineralocorticoid receptor. A digest of the protocol:
(§1)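 Competition binding against [3H]aldosterone at the mineralocorticoid steroid-receptor complex. Each spirolactone competitor was tested at 8 × 10^-8 M, with unlabeled aldosterone at the same concentration as reference. Incubation ran 40 min at 25 °C. Labeled aldosterone still receptor-bound afterwards was measured, and binding affinity was expressed relative to aldosterone.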
Background: Loss of bound radioactivity is the signal in a displacement assay; it reports binding, not function.

Assay [2] has as its target T1, Mineralocorticoid receptor (Rattus norvegicus). Put plainly: Ratio of [3H]aldosterone binding with 8*10e-8 M aldosterone to [3H]aldosterone binding with 8*10e-8 M competitor at Mineralocorticoid receptor. A digest of the protocol:
as §1

Consider `C[C@]12CCC(=O)C=C1CC[C@@H]1[C@@H]2CC[C@@]2(C)[C@H]1CC[C@@]21CCC(=O)O1`, for which the Binding in assay [1] was determined as 36%. In addition, the Relative binding affinity in assay [2] worked out at 0.22.

In assay [1], `C[C@]12CCC(=O)C=C1CC[C@@H]1[C@@H]2[C@@H](O)C[C@]2(C=O)[C@@H](C(=O)CO)CC[C@@H]12` had a Binding of 7.8%. In addition, in assay [2], the Relative binding affinity turned out to be 1.

In assay [1], `CC(=O)S[C@@H]1CC2=CC(=O)CC[C@]2(C)[C@H]2CC[C@@]3(C)[C@@H](CC[C@@]34CCC(=O)O4)[C@H]12` yielded a Binding of 32.2%. In assay [2], the Relative binding affinity was found to be 0.24.

Consider `C[C@]12C=CC(=O)C=C1CCC1C2CC[C@@]2(C)C1CC[C@@]21CCC(=O)O1` (some centres undefined), for which the Binding in assay [1] came out at 53.5%. Besides, the Relative binding affinity in assay [2] is 0.15.

As for `CC12C(=CC(=O)C3CC31)[C@@H]1C[C@@H]1C1C2CCC2(C)C1CCC21CCC(=O)O1` (some centres undefined), the Binding in assay [1] amounted to 55%. The Relative binding affinity in assay [2] was determined as 0.14.

As to `C[C@]12CCC(=O)C=C1C=C[C@@H]1[C@@H]2CC[C@@]2(C)[C@H]1CC[C@@]21CCC(=O)O1`, the Binding in assay [1] amounted to 60%. Besides, the Relative binding affinity in assay [2] came to 0.13.

With `CC12C(=CC(=O)C3CC31)[C@H]1CC1C1C2CCC2(C)C1CCC21CCC(=O)O1` (some centres undefined), the Binding in assay [1] is 77.6%. In assay [2], the Relative binding affinity came to 0.1.

In the case of `CC12CCC(=O)C=C1[C@H]1C[C@H]1C1C2CCC2(C)C1CCC21CCC(=O)O1` (some centres undefined), the Binding in assay [1] was 66%. The Relative binding affinity in assay [2] was 0.12.

`CC12C=CC(=O)C=C1C=CC1C2CCC2(C)C1CCC21CCC(=O)O1` (centres undefined) registered a Binding in assay [1] of 76.6%. Moreover, the Relative binding affinity in assay [2] was found to be 0.1.

`CC12C=CC(=O)C=C1[C@H]1CC1C1C2CCC2(C)C1CCC21CCC(=O)O1` (some centres undefined) returned a Binding in assay [1] of 77%. Moreover, the Relative binding affinity in assay [2] is 0.1.

For the compound `CC12CCC(=O)C=C1[C@@H]1C[C@@H]1C1C2CCC2(C)C1CCC21CCC(=O)O1` (some centres undefined), the Binding in assay [1] was 31.7%. For the same compound, the Relative binding affinity in assay [2] was 0.25.

In assay [1], `CC12C=CC(=O)C=C1[C@H]1C[C@H]1C1C2CCC2(C)C1CCC21CCC(=O)O1` (some centres undefined) registered a Binding of 53%. Further, the Relative binding affinity in assay [2] stood at 0.15.
